Only some compounds are listed: those with a hit (about 4.3% of all), similar ones and a draw of the others.
B2AR ag – human beta-2 adrenergic receptor agonism by FAP | Am2.2-beta2AR cells, FAP receptor internalization, flow cytometry | P07550 | response, % (test concentration not listed) | hit rate 0.43% among 340,000;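 active = response above a set limit, near 3 SD of response in nonfluorescent compounds, cut at about 42% in these data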
MC4R antagonist – blocks human MC4R cAMP signaling | P32245 | MC4R-expressing cells, MTII-stimulated cAMP, LANCE TR-FRET | inhibition, % at 6.5 µM | hit rate 0.48% among 360,000;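 active = inhibition above its plate's cutoff, the mean of tested wells on that plate plus 3 SD, cut at about 29% in these data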;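 note: 0% = Melanotan II alone and 100% = Melanotan II plus saturating MCL0020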
Target sequence (P32245 whole entry, looked up): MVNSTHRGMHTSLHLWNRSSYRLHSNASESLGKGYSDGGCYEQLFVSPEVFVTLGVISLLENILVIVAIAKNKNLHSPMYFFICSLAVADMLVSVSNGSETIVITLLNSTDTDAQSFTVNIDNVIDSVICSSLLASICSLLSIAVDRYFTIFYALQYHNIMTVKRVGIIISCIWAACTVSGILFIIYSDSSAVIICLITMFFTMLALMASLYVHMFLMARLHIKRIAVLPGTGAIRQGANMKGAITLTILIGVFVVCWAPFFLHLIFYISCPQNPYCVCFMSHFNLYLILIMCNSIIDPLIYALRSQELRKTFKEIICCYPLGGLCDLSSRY
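System – human MC4R-expressing U2OS cells · Also added – Melanotan II · Dosing – one concentration, 6.5 µM nominal · Timing – 30-min compound, 1-h challenge, 1-h detection, room temperature · Measured by – Eu-cAMP/anti-cAMP TR-FRET, emission 671 nm · Replicates – singlicate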
MC4R barr agon – agonists of human melanocortin 4 receptor (MC4R) beta-arrestin; P32245; activation, % at 8.9 µM; AID 540308; U2OS MC4R beta-arrestin complementation, luminescence; percent of melanotan II response, DMSO zero; hit rate 0.98% among 360,000;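 active = activation above a per-plate cutoff, the mean activation of sample wells on that plate plus 3 SD, cut at about 8% in these data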
TAAR1 agonist – human TAAR1 agonism | CHO RD-HGA16 TAAR1, Fluo-8 calcium fluorescence; vehicle wells 0%, saturating PEA agonist 100% | hit rate 0.99% among 360,000 | activation, % at 3 µM;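 active = activation above the mean activation of all test compounds in the run plus 3 SD, cut at about 38% in these data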
Target sequence (Q96RJ0 whole entry, looked up): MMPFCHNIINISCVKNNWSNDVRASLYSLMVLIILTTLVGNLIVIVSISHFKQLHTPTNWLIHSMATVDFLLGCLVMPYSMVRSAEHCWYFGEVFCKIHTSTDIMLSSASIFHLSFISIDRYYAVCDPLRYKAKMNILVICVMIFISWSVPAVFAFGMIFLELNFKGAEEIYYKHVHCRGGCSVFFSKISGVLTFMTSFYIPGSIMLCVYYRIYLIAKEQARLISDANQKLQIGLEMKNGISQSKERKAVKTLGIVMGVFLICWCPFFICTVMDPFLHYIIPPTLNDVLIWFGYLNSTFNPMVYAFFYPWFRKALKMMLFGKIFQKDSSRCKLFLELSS
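Test system: RD-HGA16 (CHO) cells co-expressing Gα16 and hTAAR1 / Benchmarks: DMSO vehicle as 0%, PEA at EC100 as 100% / Repeats: no replicates (n 1) / Measure: % activation from peak over basal fluorescence ratio, DMSO-to-PEA scaled / Timing: 17-24 h plating, Fluo-8 75 min 37 °C, 30 min RT / Technique: kinetic Fluo-8 calcium fluorescence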
TAAR1 antagonist – antagonists of human TAAR1. Q96RJ0. CHO RD-HGA16 TAAR1, Fluo-8 calcium fluorescence, antagonist. inhibition, % at 3 µM. hit rate 1.5% among 360,000. AID 624466;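 active = inhibition above a per-plate cutoff, the mean inhibition of test compounds on that plate plus 3 SD, cut at about 49% in these data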;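 note: 0% = DMSO plus EC80 beta-PEA response and 100% = DMSO alone without agonist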
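Test system: CHO RD-HGA16 cells bearing hTAAR1 | Reagent: β-PEA, EC80 | Compound dosing: 3 µM, single point | Schedule: Dye loading 75 min at 37 °C, then 30 min room temperature | Signal: Calcium fluorescence with Fluo-8 | Evaluation: Percent inhibition of PEA-evoked calcium signal, max/basal emission ratio | Control set: DMSO-only wells and EC80 β-PEA-stimulated wells | Repeats: Singlicate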
m5-HT2A agonist – activates the mouse 5-HT2A serotonin receptor | AID 624169 | P35363 | CHO-K1 mHTR2A beta-arrestin complementation, luminescence; percent of 30 µM serotonin response | activation, % at 7.6 µM | hit rate 0.66% among 360,000;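 active = activation above a run cutoff, the mean activation of all tested compounds plus 3 SD, cut at about 14% in these data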;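 note: 0% = plate median of compound wells and 100% = 30 µM serotonin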
TAAR1 nonsel count – nonselective antagonist in TAAR1 antagonist counter-screen; shares compounds with TAAR1 antagonist; counterscreen cell line, calcium fluorescence, antagonist mode; inhibition, % at 3 µM; hit rate 77% among 2,400; AID 651780; in the data active = inhibition above about 22%;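 note: CHO-Ga16 host cells stimulated with ATP at an EC80 level; 0% = agonist EC80 plus vehicle and 100% = vehicle without agonist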
TAAR1 antag conf – human TAAR1 antagonism, confirmed. shares compounds with TAAR1 antagonist. TAAR1-expressing cells, fluorescence antagonist read-out. inhibition, % at 3 µM. hit rate 40% among 2,400; in the data active = inhibition above about 49%;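 note: CHO-Ga16 host cells challenged with agonist PEA near its EC80; 0% = agonist at EC80 plus vehicle and 100% = vehicle with no agonist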
Ga16 ag counter – counter-screen for TAAR1 antagonists: nonselective Ga16 agonists; hit rate 18% among 2,400; AID 651953; Ga16-expressing cells, calcium fluorescence, agonist counterscreen; activation, % at 3 µM; shares compounds with TAAR1 antagonist; in the data active = activation above about 12%;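 note: 0% = vehicle wells and 100% = saturating stimulus response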
TAAR1 ag count – TAAR1 agonism, antagonist counter-screen | hit rate 2% among 2,400 | shares compounds with TAAR1 antagonist | hTAAR1 cell line, fluorescence activation, agonist mode | activation, % at 3 µM | AID 651955; in the data active = activation above about 37%;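 note: CHO cells stably expressing TAAR1 with calcium dye readout; 0% = DMSO vehicle and 100% = full agonist response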
The depositor's hits bear a star; x = no result shown.

SMILES	B2AR ag	MC4R antagonist	MC4R barr agon	TAAR1 agonist	TAAR1 antagonist	m5-HT2A agonist	TAAR1 nonsel count	TAAR1 antag conf	Ga16 ag counter	TAAR1 ag count
Cc1cc(C(=O)CSc2ccc(Cl)cc2)cc(C)c1OC(=S)N(C)C	4.3	5.5	-1.7	5.2	62.5*	-1.4	19.0	37.0	0.9	0.7
COc1ccccc1N1CCN(C(=S)NC(=O)/C=C/c2ccccc2)CC1	9.1	-1.0	0.8	12.1	2.8	-4.9	x	x	x	x
CCNC(=O)C1(C)CCN(C(=O)c2ccc3c(c2)OCO3)C1 (configuration not stated)	x	1.5	-2.5	1.1	-19.1	0.0	x	x	x	x
Cc1ccc2nc(-c3ccccc3)cc(C(=O)N3CCN(c4ccccc4O)CC3)c2c1	9.1	5.6	0.2	12.0	66.0*	0.1	33.3*	50.7*	7.6	8.2
COc1cc(/C=C2\C(=O)NN(c3ccccc3)C2=O)ccc1OCC(N)=O	x	x	x	5.2	-20.0	x	x	x	x	x
O=C(N/N=C/c1ccccc1F)c1cccc(NC(=O)c2ccccc2Cl)c1	4.6	-8.9	0.1	17.8	59.1*	-4.8	29.2*	52.8*	10.3	11.0
COc1ccc(CC(N)c2csc(Nc3ccc(C(C)=O)cc3)n2)cc1 (configuration not stated)	x	4.7	2.8	19.2	-4.2	3.8	x	x	x	x
CC1(Cc2ccccc2Cl)C(=O)Nc2c(Cl)ccc(Cl)c21 (configuration not stated)	x	6.3	0.7	3.0	56.8*	0.5	0.0	31.9	15.3*	31.7
CC(CCc1ccccc1)NC(=O)c1ccccc1F (configuration not stated)	9.5	14.0	0.8	0.8	-7.3	-3.2	x	x	x	x
N#Cc1ccc(OCC(=O)N[C@@H](Cc2ccccc2)c2nc3ccccc3[nH]2)cc1	x	x	x	3.7	27.8	x	x	x	x	x
COc1ccccc1C(=O)COC(=O)C1CCN(S(=O)(=O)c2ccccc2)CC1	x	-0.2	-1.0	-0.3	-2.3	-5.2	x	x	x	x
COc1cccc(NC(=O)CN(C)C(=O)c2cc(-c3ccc(C)o3)nc3ccccc23)c1	14.9	20.7	0.0	20.1	61.1*	1.5	32.4*	52.3*	8.2	7.3
COc1ccc(-c2cc(NC(=O)Cc3c[nH]c4ccccc34)ccc2Nc2cccnc2)cc1F	x	x	x	20.0	89.6*	x	39.3*	65.3*	10.2	12.3
CC1(C)OC(=O)C2=C(C[C@@H](C3CCCCC3)O[C@H]2c2ccccc2)O1	x	x	x	-1.4	7.3	4.8	x	x	x	x
C#Cc1cccc(NC(=O)c2ccc3c(c2)C(=O)N(Cc2cccnc2)C3=O)c1	23.6	15.1	-0.5	15.0	84.8*	-3.3	42.4*	61.5*	13.9*	14.3
Clc1ccc(-c2nnc(-c3ccc4ccccc4c3)o2)cc1	-3.6	5.9	1.4	4.3	-8.2	0.4	x	x	x	x
O=C(N/N=C\c1ccc(COc2ccc([N+](=O)[O-])cc2)o1)c1cccc(Cl)c1	1.8	6.7	-2.0	15.6	55.8*	-3.3	25.5*	41.8	4.0	5.1
O=[N+]([O-])c1ccc(-c2nc3ccc([N+](=O)[O-])cc3[nH]2)cc1	21.4	-3.5	3.9	12.5	15.1	1.3	x	x	x	x
COc1ccc(CN(C)C[C@H]2Oc3c(NC(=O)Nc4ccccc4)cccc3C(=O)N([C@H](C)CO)C[C@@H]2C)cc1	4.6	10.6	-1.4	19.5	60.9*	-2.2	24.7*	41.2	10.6	10.5
O=C1OC[C@H]2CCCN2C(=O)[C@@H](CC(=O)N(CCO)Cc2ccccc2)C/C=C\C[C@@H]1Cc1ccc(F)cc1	-3.0	1.9	-3.5	20.8	56.5*	3.3	25.2*	34.4	8.2	6.2
COc1cc(/C=N/NC(=O)c2ccc(NC(=O)C3CC3)cc2)ccc1OC(C)=O	-0.7	1.6	-1.6	0.8	-3.1	2.4	x	x	x	x
C=CS(=O)(=O)N(Cc1ccccc1Br)[C@H](CO)Cc1ccccc1	-2.0	0.4	3.0	21.9	14.9	4.7	x	x	x	x
Cc1ccc(C(C)C)c(OCc2ccc(C(=O)N/N=C/c3cccc(O)c3O)cc2)c1	21.2	3.3	7.6	1.6	77.4*	-1.1	46.6*	80.0*	6.8	12.1
CCN(CC)C(=O)C1CCCN(Cc2ccc3ccccc3c2)C1 (configuration not stated)	3.5	2.4	-0.9	1.2	-30.2	-7.4	x	x	x	x
CCN(Cc1ccccc1)c1ccc(/C=N/NC(=S)NC(C)C)cc1	9.5	10.8	-1.4	2.4	49.9*	-7.2	2.7	10.6	3.0	8.8
COC(=O)c1cccc(-c2ccc(/C=N/N3C(=O)C4C5C=CC(C6CC56)C4C3=O)o2)c1 (configuration not stated)	6.0	1.9	-0.6	11.5	23.1	0.2	x	x	x	x

Assay outcomes: PubChem BioAssay, several laboratories
